Source: PubChem BioAssay
Sampled rows, rich in hits. Any-hit rate of the full collection: about 1.8%.
CHRM4 antagonist: human M4 muscarinic receptor antagonists, primary screen, CHO cells, Fluo-8 calcium fluorescence. inhibition, % at 3 µM. Muscarinic acetylcholine receptor M4 (Homo sapiens), P08173. CHO-hM4 cells, ACh EC80. 0.73% of 360,000 active;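 active = inhibition above its plate's cutoff, the mean inhibition of sample wells plus 3 SD, cut at about 27% in these data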
Target sequence (P08173 whole entry, looked up): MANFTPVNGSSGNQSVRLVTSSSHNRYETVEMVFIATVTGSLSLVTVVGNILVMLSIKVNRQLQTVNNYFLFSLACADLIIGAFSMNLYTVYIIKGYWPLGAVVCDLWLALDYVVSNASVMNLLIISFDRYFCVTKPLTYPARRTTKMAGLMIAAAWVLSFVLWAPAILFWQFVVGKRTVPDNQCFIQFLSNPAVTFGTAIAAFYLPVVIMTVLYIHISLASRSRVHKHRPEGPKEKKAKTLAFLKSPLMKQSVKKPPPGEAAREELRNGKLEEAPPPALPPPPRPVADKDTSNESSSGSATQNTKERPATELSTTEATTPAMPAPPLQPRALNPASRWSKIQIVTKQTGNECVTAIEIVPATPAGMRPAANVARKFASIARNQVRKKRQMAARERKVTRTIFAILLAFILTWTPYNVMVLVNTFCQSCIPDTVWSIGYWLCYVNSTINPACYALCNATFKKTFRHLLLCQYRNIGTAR
M4 ag: human M4 muscarinic receptor agonists, primary screen, CHO-K1 cells, Fluo-8 calcium fluorescence | 0.14% of 360,000 active | CHO-K1 hM4/Gqi5; vehicle 0%, full acetylcholine response 100% | activation, % at 3 µM | Muscarinic acetylcholine receptor M4 (Homo sapiens), P08173;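 active = activation above the run mean over all test wells plus 3 SD, cut at about 32% in these data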;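 also: peak over basal fluorescence ratio per well then scaled between controls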
CHRM5 antagonist: human M5 muscarinic receptor antagonists, primary screen, CHO cells, Fluo-8 calcium fluorescence | Muscarinic acetylcholine receptor M5 (Homo sapiens), P08912 | CHO-hM5 cells, ACh EC80 | inhibition, % at 3 µM | 0.59% of 360,000 active | AID 624040, 2012;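 active = inhibition above a per-plate cutoff, the mean of that plate's test compounds plus 3 SD, cut at about 27% in these data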
CHRM4 PAM: human M4 muscarinic receptor positive allosteric modulators, primary screen, CHO-K1 cells, Fluo-8 calcium fluorescence; CHO-K1 hM4/Gqi5, ACh EC20; 0% = ACh EC20, 100% = maximal ACh; activation, % at 3 µM; 0.4% of 360,000 active;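 active = activation above its plate's cutoff, the mean activation of sample wells plus 3 SD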
M5 PAM: human M5 muscarinic receptor positive allosteric modulators, primary screen, CHO-K1 cells, Fluo-8 calcium fluorescence; activation, % at 3 µM; 0.3% of 360,000 active; Muscarinic acetylcholine receptor M5 (Homo sapiens), P08912; CHO-K1 hM5, ACh EC20 PAM; 0% = ACh EC20, 100% = ACh EC100;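 active = activation above the run cutoff, the mean activation of all test compounds plus 3 SD, cut at about 18% in these data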
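Test system: CHO-K1 hM5 cells / Doses: single-point, 3 µM nominal / Times: Post-acetylcholine fluorescence recording 140 s / Technique: Fluo-8 calcium fluorescence / Measure: Max/basal fluorescence ratio as % of EC20–EC100 ACh window / Benchmarks: low control EC20 acetylcholine (0%), high control EC100 acetylcholine (100%) / Replicates: one well per compound, no replicates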
M5 ag: human M5 muscarinic receptor agonists, primary screen, CHO-K1 cells, Fluo-8 calcium fluorescence. Muscarinic acetylcholine receptor M5 (Homo sapiens), P08912. CHO-K1 hM5 cells; 0% DMSO wells, 100% maximal acetylcholine response. activation, % at 3 µM. 0.19% of 360,000 active. AID 624037, 2012;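 active = activation above the run's mean over test compounds plus 3 SD, cut at about 23% in these data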;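 also: signal is peak over basal fluorescence ratio across the kinetic read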
Hits are given with their value; - = inactive.

SMILES	CHRM4 antagonist	M4 ag	CHRM5 antagonist	CHRM4 PAM	M5 PAM	M5 ag
Cc1ccc2oc(C(=O)Nc3ccc(S(=O)(=O)Nc4ncccn4)cc3)c(C)c2c1	-	-	-	-	-	-
Cc1cc(C)cc(OCC(=O)Nc2ccc(N3CCN(C(=O)c4ccco4)CC3)cc2)c1	32	-	-	-	-	-
COc1ccc2c(n1)Sc1nc3ccccc3nc1N2	-	54	-	-	-	31
O=C(Cc1c[nH]c2ccccc12)Nc1ccc(N2CCOCC2)cc1	-	-	-	-	-	-
Cn1cnc([N+](=O)[O-])c1Sc1nc(N)nc2c1ncn2Cc1ccccc1	-	-	-	-	-	-
CCCCCCn1c2c(c(=N)c3c1CCC3)CCC2	-	-	-	-	-	-
COc1cc(Cl)c(C)cc1NC(=O)COc1cc(C)nc(C(C)C)n1	-	-	-	33	-	-
CC1CCCN(C(=O)CCc2nnc(-c3ccc4c(c3)OCO4)o2)C1 (centres undefined)	-	-	-	-	-	-
CN(C)CCCNCCCNC(=O)/C(=N\O)c1ccccc1	-	-	-	32.8	-	-
CN(C)S(=O)(=O)c1cccc(CSCc2cccc(S(=O)(=O)N(C)C)c2)c1	-	-	41.1	-	-	-
O=[N+]([O-])c1cc(S(=O)(=O)NCCCN2CCOCC2)ccc1Cl	-	-	-	-	-	-
CCSc1ccc2c(c1)N(CCCN1CCN(C)CC1)c1ccccc1S2	-	-	-	-	-	-
CC(C)NC(=O)c1ccc(NC(=O)CC2SC(N3CCCC3)=NC2=O)cc1 (centres undefined)	-	-	-	-	-	-
COc1cc(OC)c(-c2c3cc(O)c(=O)cc-3oc3cc(O)c(O)cc23)cc1OC	52	212	54	-	-	326
Fc1ccccc1CNc1ncnc2sccc12	-	-	-	-	-	-
CC(NC(=O)C1CCC(C)(C(=O)O)C1(C)C)c1ccccc1 (centres undefined)	-	-	-	-	-	-
C=CCn1c(SCC(=O)NCc2ccccc2)nnc1C1CCCCC1	-	-	-	-	25	-
Cc1cccc(/C=N/n2c(C)cc(C)c(C#N)c2=O)c1	-	-	-	41.3	-	-
Cc1ccc(C(c2sc3nc(C)nn3c2O)N2CCN(c3ccccc3F)CC2)cc1 (centres undefined)	-	-	-	-	19	-
Cc1c(Cl)cccc1NC(=O)CNC(=O)C1CCN(C(=O)Nc2ccccc2)CC1	-	-	-	-	-	-
CCOC(=O)C1=C(COC(=O)c2ccc(Br)c(S(=O)(=O)N3CCOCC3)c2)NC(=O)NC1C (centres undefined)	-	-	-	-	-	-
Cc1cc(-c2ccc(S(=O)(=O)N3CCN(C)CC3)s2)on1	-	-	35.3	-	-	-
CCn1c(=O)c(C(=O)NNC(=O)c2ccccc2F)c(O)c2ccccc21	-	-	-	-	-	-
CCOC(=O)N1CCN(C(=O)c2ccc3nc(N4CCC(C)CC4)sc3c2)CC1	-	-	-	15.7	-	-
O=C(CCCC1=NS(=O)(=O)c2ccccc2N1)N1CCN(c2ccc(Cl)cc2)CC1	-	-	-	-	-	-
SMILES	CHRM4 antagonist	M4 ag	CHRM5 antagonist	CHRM4 PAM	M5 PAM	M5 ag
Cc1ccc(C2CC(=O)c3cnc(NC(=O)c4ccco4)nc3C2)cc1 (centres undefined)	-	-	-	15	22	-
Cc1ccc(Cl)cc1NC(=O)C(=O)N/N=C/c1ccc2c(c1)OCO2	-	-	-	-	-	-
CCc1ccc(NC(=O)[C@H](C)NC(=O)C2CCN(C(=O)[C@@H](N)C(C)C)CC2)cc1	-	-	-	-	-	-
CCCCCCCCCCOC(=O)Cn1c(COc2ccccc2C)[n+](C)c2ccccc21	91.8	-	52.9	-	-	-
Cc1cc(NC(=O)/C(C#N)=C\c2ccc(-c3ccc(SC(F)F)cc3)o2)n(-c2ccccc2)n1	-	-	-	-	-	-
CC(=O)c1cccc(NC(=O)c2cc(-c3cccs3)on2)c1	-	-	-	15.8	-	-
N#CC(C#N)=C1C=CC=CN1/C(=C\c1ccco1)C(=O)c1ccc(-c2ccccc2)cc1	27	-	-	-	-	-
c1ccc(CNc2ncnc3scc(-c4cccs4)c23)nc1	-	-	28	-	-	-
Cc1nn(-c2ccccc2)c(C)c1NC(=O)COC(=O)CCc1ccccc1	-	-	-	-	-	-
COC(=O)C1CCN(c2cc(Cl)nc(N)n2)CC1	-	-	-	-	-	-
CCn1c2c(c(=N)c3c1CCC3)CCC2	-	-	31.7	-	-	-
CC(=O)c1cccc(NC(=O)c2ccc(C)o2)c1	-	-	-	-	-	-
CN(C)CCCN(C(=O)CCc1ccccc1)c1nc2ccc(Br)cc2s1	52.7	33.8	-	-	-	-
COc1ccc(NC(=O)Nc2cccc(OC)c2)cc1	-	-	-	-	-	-
CC(C)C(=O)NCCn1ccc2ccccc21	-	-	-	29.6	-	-
O=C(COc1cccnc1[N+](=O)[O-])Nc1ncc(Cl)cc1Cl	-	-	-	24.5	-	-
CC(C)(C)N1C(=O)c2ccccc2NC(=O)N1Cc1ccc(Br)cc1	-	-	-	-	-	-
Cc1ccc(NC(=O)CCNC(=O)c2ccccc2Cl)nc1	-	-	-	-	-	-
COC(=O)CSc1ccc(S(=O)(=O)N2CCC(C)CC2)cc1[N+](=O)[O-]	-	-	-	25	-	-
CCN1CCCC1CN(Cc1cc2c(C)cc(C)cc2[nH]c1=O)C(=O)NC1CCCCC1 (centres undefined)	36	-	-	-	-	-
Cn1c(=O)c2c(nc(SCCN3CCCCC3)n2Cc2ccccc2)n(C)c1=O	27.8	-	-	-	-	-
CCOC(=O)N1CCN(c2ccncc2S(=O)(=O)N2CCCCC2)CC1	-	-	-	-	-	-
